Source: PubChem BioAssay
GAA850 FXN act – frataxin GAA850 promoter activation. HEK293 lucGAA850 FXN promoter luciferase reporter, 24 h; percent of 10 µM SAHA response. activation, % at 6 µM. 0.56% of 360,000 active. AID 540364;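 active means activation above the average of all compounds screened plus 3 SD, cutoff fixed separately per campaign, cut at about 7.5% in these data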;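 further: 0% = DMSO wells and 100% = 10 µM SAHA wells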
V-ATPase pHluor – regulators of yeast V-ATPase proton transport | response, % at 10 µM | 0.37% of 350,000 active | S. cerevisiae, pHLuorin cytosolic pH fluorescence; in the data active means response mostly above about 7.3%, no sharp cut-off; inactive means mostly below about 5.4%; further: actives read high
NR2E3 ag-1 – activates human photoreceptor nuclear receptor NR2E3. GST-NR2E3/biotin-RetCOR TR-FRET, 1536-well. Q9Y5X4. AID 2300. inhibition of corepressor binding, % at 4.78 µM. 0.12% of 320,000 active;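 active means percent inhibition above the cutoff of mean plus 3 SD of all tested compounds, set per screening campaign, cut at about 20% in these data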;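 further: 0% = DMSO wells and 100% = biotin wells as full block of FRET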
Target sequence (Q9Y5X4 whole entry, looked up): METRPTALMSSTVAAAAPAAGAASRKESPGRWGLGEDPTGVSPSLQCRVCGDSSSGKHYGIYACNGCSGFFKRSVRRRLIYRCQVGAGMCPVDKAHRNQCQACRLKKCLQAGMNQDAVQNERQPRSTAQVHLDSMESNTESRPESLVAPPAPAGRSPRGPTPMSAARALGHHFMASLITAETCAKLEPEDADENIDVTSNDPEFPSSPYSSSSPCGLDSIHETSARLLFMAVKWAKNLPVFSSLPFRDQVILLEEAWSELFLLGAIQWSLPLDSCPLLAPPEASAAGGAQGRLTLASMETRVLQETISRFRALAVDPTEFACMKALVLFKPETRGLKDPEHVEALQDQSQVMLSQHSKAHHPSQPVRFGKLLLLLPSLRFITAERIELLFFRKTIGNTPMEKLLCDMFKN
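System: GST-NR2E3 and biotin-RetCOR proteins; probe or stimulus: 7 nM biotin-RetCOR; doses: compound at 4.8 µM, single dose; schedule: Compound–protein incubation for 5 h at 4 °C; detection: time-resolved FRET; read-out: percent inhibition; controls: biotin wells as high control, 0.6% DMSO wells as low control; format: 1536-well plates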
GalR3 antag – blocks the human galanin receptor 3. O60755. HEK293 GalR3-CNG cAMP membrane potential fluorescence; galR3 body fused to GalR1 C-terminus. inhibition, % at 3 µM. 0.44% of 360,000 active;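 active means inhibition above the screen-wide average plus 3 SD, cut at about 13% in these data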;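 further: forskolin and galanin both at EC90 stimulate the cells; cAMP rise reported by CNG channel membrane potential dye signal; 0% = forskolin plus galanin with DMSO and 100% = forskolin alone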
Target sequence (O60755 1-299 limits assumed): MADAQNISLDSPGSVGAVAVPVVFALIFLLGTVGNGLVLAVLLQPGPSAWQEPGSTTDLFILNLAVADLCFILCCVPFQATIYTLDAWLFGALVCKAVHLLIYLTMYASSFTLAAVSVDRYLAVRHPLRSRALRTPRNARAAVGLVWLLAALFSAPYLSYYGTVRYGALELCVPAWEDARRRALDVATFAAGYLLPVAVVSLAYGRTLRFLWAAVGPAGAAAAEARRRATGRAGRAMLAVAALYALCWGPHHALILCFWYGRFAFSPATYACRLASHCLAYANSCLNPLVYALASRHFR
NR2E3 ag-2 – activates human NR2E3 receptor; Q9Y5X4; CHO-S Gal4-NCOR/VP16-NR2E3 two-hybrid, luciferase; inhibition of corepressor binding, % at 3.98 µM; 0.35% of 360,000 active;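 active means inhibition above the mean of all tested compounds plus 3 SD, cut at about 70% in these data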;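 further: 0% = DMSO with NR2E3 transfected cells and 100% = cells lacking NR2E3 construct; higher means lower luciferase signal from less NR2E3 corepressor binding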
HIV Env fusion – inhibitors of HIV Env-mediated cell fusion; HeLa-JRFL Env/CEM21 cell fusion, luciferase; inhibition, % at 12.3 µM; 1.1% of 360,000 active;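 active means mean replicate inhibition score of at least 50 and every replicate individually at or above 50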;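 further: 0% = plate neutral controls and 100% = maraviroc near 300 nM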
NR2E3 agonist cf – NR2E3 (human) agonism, confirmation; shares compounds with NR2E3 ag-1; cell-free NR2E3 corepressor release, TR-FRET, 5 h; activation (reported as inhibition), % at 3.98 µM; 39% of 360 active; AID 2379; in the data active means activation above about 20%
PPARg-NCOR2 ag – counter-screen for NR2E3 agonists: human PPARgamma-NCOR2 interaction agonists; AID 504787; inhibition, % at 3.98 µM; TR-FRET PPARg-NCOR2 coregulator interaction, biochemical; 45% of 360 active; shares compounds with NR2E3 ag-1; in the data active means inhibition above about 20%;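 further: 0% = DMSO vehicle and 100% = wells without protein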
Active calls of the source: *; ? = inconclusive; . = no result given; [ ] = another dose, or the depositor's remark. Most compounds without a hit are left out; they make up all but 2.2% or so of the library.

SMILES	GAA850 FXN act	V-ATPase pHluor	NR2E3 ag-1	GalR3 antag	NR2E3 ag-2	HIV Env fusion	NR2E3 agonist cf	PPARg-NCOR2 ag
O=[N+]([O-])c1ccc(C2CCCC/C2=N\OCc2cccc(F)c2)c([N+](=O)[O-])c1 (stereo not drawn)	0.4	0.9	1.1	-5.1	12.1	84.8*	.	.
O=C(C[C@@H]1C=C[C@@H](NC(=O)Nc2cc(F)ccc2F)[C@H](CO)O1)Nc1ccc(-c2ccccc2)cc1	.	.	.	.	.	-1.4[16.7 µM]	.	.
O=C(NCC1CCCCC1)c1cc([N+](=O)[O-])ccc1Cl	-1.5	2.1	1.4	-7.1	-15.1	-14.1	.	.
N#Cc1ccc(Cl)cc1NC(=O)COC(=O)c1ccc2c(c1)OCCO2	-1.1	3.2	35.5*	2.0	3.8	-0.8	38.6*	40.7*
S=c1nc(COc2ccccc2)[nH]c2ccccc12	1.4	-0.3	30.9*	-8.4	-84.5	-30.2	4.6	12.5
O=C(N[C@H]1CC[C@@H](CC(=O)N2CCc3ccccc3C2)O[C@H]1CO)C1CCC1	.	.	.	.	.	2.0[16.7 µM]	.	.
CCN(CC(=O)NC(C)(C)C)Cc1nc2c(Br)cc(Br)cc2c(=O)[nH]1	0.7	-5.0	21.6*	-6.1	-6.0	9.6	33.0*	29.1*
CC1NC(=O)NC1CCCCCC(=O)Nc1ccc(F)c(Cl)c1 (stereo not drawn)	-0.5	-1.9	90.0*	1.7	-4.4	-3.3	88.2*	91.0*
N#CC(C#N)=C1NC(N)=C(C#N)C(c2ccccc2)=C1C#N	-0.5	3.4	47.7*	-1.4	-42.2	-1.4	44.8*	40.4*
COC(=O)c1cc2sc(Cl)cc2n1Cc1nc(-c2ccccc2)oc1C	1.9	-3.5	25.4*	2.5	1.6	19.6	-4.1	-8.2
C[C@@H]1CN([C@@H](C)CO)C(=O)c2ccccc2-c2ccccc2CO[C@@H]1CN(C)S(C)(=O)=O	.	.	.	.	.	16.9[16.7 µM]	.	.
N#CC1=C(N)SC(N)=C(C#N)C1c1c(Cl)cccc1Cl	-0.1	-4.4	40.0*	-3.1	-7.3	.	2.5	25.7*
O=C(O)CCC(=O)N1CCN(S(=O)(=O)c2ccc3ccccc3c2)CC1	-0.3	-3.9	1.5	-7.2	-14.1	-11.2	.	.
CCc1c(C(=O)O)[nH]c2ccc(Br)cc12	0.8	0.7	43.5*	-0.1	-1.7	.	40.7*	30.2*
N#Cc1c(-c2ccco2)nc(SCc2ccc(F)cc2)[nH]c1=O	-3.9	2.0	40.1*	-2.0	26.9	.	10.3	58.9*
C[C@H]1CN([C@@H](C)CO)C(=O)Cc2cc(NC(=O)Nc3ccc(F)cc3)ccc2O[C@H]1CN(C)Cc1ccc(C(F)(F)F)cc1	.	.	.	.	.	-15.0[16.7 µM]	.	.
Cc1ccc(NC2OC(CO)C(O)C2O)cc1[N+](=O)[O-] (stereo not drawn)	-0.8	-1.5	-3.2	-9.9	9.6	-2.3	.	.
O=C(O)c1ccc2c(=O)n(-c3ccccc3)c(=S)[nH]c2c1	2.4	2.2	2.6	-0.9	-24.0	-4.9	.	.
COc1cccc(S(=O)(=O)Nc2ccc3c(c2)[C@@H]2C[C@@H](CC(=O)N[C@@H](C)c4ccccc4)O[C@H](CO)[C@@H]2O3)c1	.	.	.	.	.	-10.0[16.7 µM]	.	.
O=C(O)C[C@H]1C[C@H]2c3cc(NC(=O)NC4CCCC4)ccc3O[C@H]2[C@H](CO)O1	.	.	.	.	.	21.3[16.7 µM]	.	.
Cn1c(=O)n(C)c2cc([N+](=O)[O-])c(N3CCN(C(=O)c4ccccc4Cl)CC3)cc21	1.4	0.6	-2.7	-11.8	29.5	89.6*	.	.
O=C(Nc1ccc(S(=O)(=O)Nc2ccc(Cl)cc2)cc1)C1CCCO1 (stereo not drawn)	0.8	2.4	3.4	-6.4	15.3	?	.	.
CCN(CC)S(=O)(=O)c1cc(C(=O)OCC(=O)Nc2cccc(S(=O)(=O)N(C)C)c2)ccc1F	-0.4	1.1	21.9*	1.6	1.1	-31.8	-5.8	-6.3
CCOC(=O)CCCc1sc(N)nc1-c1[nH]c(=O)[nH]c1C	-1.1	-4.4	47.9*	.	-15.9	.	11.8	-2.6
Cc1ccc(-c2cc(C(=O)O)c3cc(Br)ccc3n2)o1	1.7	0.5	31.2*	-3.1	-28.3	0.8	24.2*	36.4*
SMILES	GAA850 FXN act	V-ATPase pHluor	NR2E3 ag-1	GalR3 antag	NR2E3 ag-2	HIV Env fusion	NR2E3 agonist cf	PPARg-NCOR2 ag
O=C(Nc1nc(-c2cccs2)c(C(=O)C(F)(F)F)s1)c1ccco1	1.6	0.9	30.0*	-2.3	-6.5	12.4	34.4*	32.1*
CCCCCNC(=O)C(c1ccc(OC)cc1)n1c(=O)c(-c2cc3ccccc3[nH]2)nc2ccccc21 (stereo not drawn)	.	.	.	7.0	.	26.4	.	.
COC(=O)c1ccc(C2C(C(=O)c3cc4ccccc4o3)=C(O)C(=O)N2c2cc(C)on2)cc1 (stereo not drawn)	0.0	-0.2	23.2*	3.2	-9.2	-3.6	32.5*	27.1*
COc1ccc(S(=O)(=O)N(C)C[C@H]2Oc3ccc(NS(=O)(=O)c4ccccc4)cc3CC(=O)N([C@H](C)CO)C[C@H]2C)cc1	.	.	.	.	.	6.2[16.7 µM]	.	.
O=C(Cc1ccccn1)N[C@H]1CC[C@H](CCn2cc(-c3ccccc3)nn2)O[C@@H]1CO	.	.	.	.	.	-0.6[16.7 µM]	.	.
COc1cccc(C2C(C(=O)c3cc4ccccc4o3)=C(O)C(=O)N2c2cc(C)on2)c1OC (stereo not drawn)	-2.4	1.6	23.9*	-2.9	-0.4	.	24.8*	18.5
O=C(NCCc1cccs1)c1ccc(Cl)cc1	2.0	-2.8	2.4	-6.1	-97.7	-10.1	.	.
COc1ccc(-c2c(C)sc(NC(=O)c3ccnn3C)c2C#N)cc1	0.6	2.8	29.9*	-1.1	-7.8	.	9.4	20.9*
COc1ccc(C(=O)c2sc(Nc3ccccc3)nc2N)cc1	3.9	-1.6	.	-4.7	-4.3	-21.5	.	.
Cc1ccc(NC(=O)CCCCCC2NC(=O)NC2C)cc1 (stereo not drawn)	-2.1	6.9	86.8*	.	-18.7	.	90.5*	91.6*
Cc1ccc(C(=O)C2=C(O)C(=O)N(Cc3cccnc3)C2c2ccc(OC(C)C)cc2)o1 (stereo not drawn)	0.8	-4.8	21.7*	-4.3	12.9	5.5	5.8	12.5
C[C@@H]1CN([C@H](C)CO)C(=O)c2cc(Br)cnc2O[C@H]1CN(C)CC1CCCC1	.	.	.	.	.	4.2[16.7 µM]	.	.
Cc1ccc(CNC(=O)c2cc3c(s2)CN(Cc2ccccc2)C3)cc1	1.7	-1.2	20.5*	-5.3	0.9	9.7	-5.9	-2.5
C=CCOc1ccc(/C(O)=C2\C(=O)C(=O)N(CCOC)C2c2cccnc2)cc1 (stereo not drawn)	2.3	0.6	20.6*	-1.2	21.7	-34.0	5.0	4.2
